# Test results as given in article PMC4303306 (Biochemistry, 2014).
# Biological target: T1, wild-type mouse Shp2 catalytic domain (Mus musculus, UniProt P35235)
# T1 sequence (P35235 224-539): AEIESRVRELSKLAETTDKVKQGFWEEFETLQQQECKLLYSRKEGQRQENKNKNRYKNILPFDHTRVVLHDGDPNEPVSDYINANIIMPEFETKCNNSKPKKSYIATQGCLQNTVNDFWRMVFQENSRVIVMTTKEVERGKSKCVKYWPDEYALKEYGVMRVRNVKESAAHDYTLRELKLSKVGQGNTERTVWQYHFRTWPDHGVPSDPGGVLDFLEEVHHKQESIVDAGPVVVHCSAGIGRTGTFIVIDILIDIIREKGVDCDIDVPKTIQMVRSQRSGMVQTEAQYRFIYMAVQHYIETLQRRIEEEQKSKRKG
# Assay: PTP inhibition assay with pNPP, wild-type Shp2 catalytic domain
# Format: biochemical
# Conditions: 120 min incubation
# In short: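 Catalytic-domain PTP (50 nM) was preincubated with test compound or vehicle for 120 min at 37 °C in PTP buffer (50 mM 3,3-dimethyl glutarate pH 7.0, 1 mM EDTA, 50 mM NaCl). It was then assayed at 37 °C with pNPP at the enzyme's previously determined KM, quenched with 5 M NaOH and read at 405 nm. Activity was normalized to controls, and IC50 came from a four-parameter logistic fit. For Shp2, β-mercaptoethanol (250 μM–1 mM) was also tested at 500 nM compound.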
substance,measurement,value
fluorescein,"Shp2 inhibition (structure–activity comparison, Figure 2A)",lack of Shp2 inhibition
